According to ChEMBL document CHEMBL3616436, “Synthesis, cytotoxicity and antimicrobial activity of thiourea derivatives incorporating 3-(trifluoromethyl)phenyl moiety” (Eur J Med Chem, 2015):
Converted amounts (≈) assume the structure as drawn.

Tests used:
[1] = Cytotoxicity against human MT4 cells; type: cell-based
[2] = system: Vesicular stomatitis virus; assay: Antiviral activity against Vesicular stomatitis virus ATCC VR 1540 infected in African green monkey Vero 76 cells assessed as reduction of virus-plaque formation after 2 days by crystal violet staining; type: functional, organism-based; details: ATCC VR 1540, Vero, 48 h
[3] = system: Human immunodeficiency virus 1; assay: Antiviral activity against HIV1 3B infected in human MT4 cells assessed as protection against virus-induced cytopathogenicity by MTT assay; type: functional, organism-based; details: Human immunodeficiency virus 1, 3B
Yellow fever virus = assay: Antiviral activity against Yellow fever virus 17D infected in BHK cells assessed as protection against virus-induced cytopathogenicity after 3 to 4 days by MTT assay; type: functional, cell-based
[4] = system: Mammalian orthoreovirus 1; assay: Antiviral activity against Reovirus type-1 ATCC VR-214 infected in BHK cells assessed as protection against virus-induced cytopathogenicity after 3 to 4 days by MTT assay; type: functional, cell-based; details: Mammalian orthoreovirus 1, ATCC VR-214, BHK
Outline: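 Cells seeded in 96-well plates (BHK 5x10^4, MDBK 3x10^4 cells/well), grown overnight to confluence, infected at m.o.i. 0.01 (BHK for Reo-1, MDBK for BVDV); serial compound dilutions in maintenance medium with 0.5% inactivated FBS added after 1 h; viability by MTT after 3–4 days at 37°C; EC50 for 50% protection by linear regression.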

Vaccinia virus = assay: Antiviral activity against Human Vaccinia virus ATCC VR-1549 infected in African green monkey Vero 76 cells assessed as reduction of virus-plaque formation after 3 days by crystal violet staining; type: functional, organism-based; details: Orthopoxvirus vaccinia, ATCC VR-1549, Vero, 72 h
Staphylococcus aureus [5] = assay: Antimicrobial activity against Staphylococcus aureus ATCC 6538 at 400 ug after 18 hrs by disc-diffusion method; type: functional; details: ATCC 6538, 18 h, read-out: IZ
Outline: (§1)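 Disc diffusion on Mueller-Hinton II agar per CLSI; 9 mm paper discs loaded with 400 µg compound from DMSO solution, dried, placed on agar; growth inhibition zone diameter read after 18 h at 35°C.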

[6] = system: Staphylococcus epidermidis; assay: Antimicrobial activity against Staphylococcus epidermidis ATCC 35984 at 400 ug after 18 hrs by disc-diffusion method; type: functional; details: ATCC 35984, 18 h, read-out: IZ; outline: as §1
Bacillus subtilis = assay: Antimicrobial activity against Bacillus subtilis ATCC 6633 at 400 ug after 18 hrs by disc-diffusion method; type: functional; details: ATCC 6633, 18 h, read-out: IZ; outline: as §1
Micrococcus luteus = assay: Antimicrobial activity against Micrococcus luteus ATCC 9341 at 400 ug after 18 hrs by disc-diffusion method; type: functional; details: ATCC 9341, 18 h, read-out: IZ; outline: as §1
Staphylococcus aureus [7] = assay: Antimicrobial activity against Staphylococcus aureus NCTC 4163 after 18 hrs by twofold serial microdilution method; type: functional; details: NCTC 4163, 18 h
Staphylococcus aureus [8] = assay: Antimicrobial activity against Staphylococcus aureus ATCC 25923 after 18 hrs by twofold serial microdilution method; type: functional; details: ATCC 25923, 18 h
[9] = system: Staphylococcus epidermidis; assay: Antimicrobial activity against Staphylococcus epidermidis ATCC 12228 after 18 hrs by twofold serial microdilution method; type: functional; details: ATCC 12228, 18 h
[10] = system: Staphylococcus epidermidis; assay: Antimicrobial activity against Staphylococcus epidermidis ATCC 35984 after 18 hrs by twofold serial microdilution method; type: functional; details: ATCC 35984, 18 h
Staphylococcus aureus [11] = assay: Antimicrobial activity against hospital methicillin-resistant Staphylococcus aureus 53/05 after 18 hrs by twofold serial microdilution method; type: functional; details: 53/05, 18 h
Outline: (§2)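 Twofold serial microdilution in Mueller-Hinton broth. Compound stock was made in DMSO and diluted in sterile water. Tested range was 0.125–512 µg/mL. Final inoculum was 10^5 CFU/mL. Plates were incubated 18 h at 35 °C. MIC is the lowest concentration preventing visible growth.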

Staphylococcus aureus [12] = assay: Antimicrobial activity against hospital methicillin-resistant Staphylococcus aureus 54/05 after 18 hrs by twofold serial microdilution method; type: functional; details: 54/05, 18 h; outline: as §2
Staphylococcus aureus [13] = assay: Antimicrobial activity against hospital methicillin-resistant Staphylococcus aureus 57/05 after 18 hrs by twofold serial microdilution method; type: functional; details: 57/05, 18 h; outline: as §2
Staphylococcus aureus [14] = assay: Antimicrobial activity against hospital methicillin-resistant Staphylococcus aureus 80/05 after 18 hrs by twofold serial microdilution method; type: functional; details: 80/05, 18 h; outline: as §2
[15] = system: Staphylococcus epidermidis; assay: Antimicrobial activity against hospital methicillin-resistant Staphylococcus epidermidis 16/04 after 18 hrs by twofold serial microdilution method; type: functional; details: 16/04, 18 h; outline: as §2
[16] = system: Staphylococcus epidermidis; assay: Antimicrobial activity against hospital methicillin-resistant Staphylococcus epidermidis 31/04 after 18 hrs by twofold serial microdilution method; type: functional; details: 31/04, 18 h; outline: as §2
[17] = system: Staphylococcus epidermidis; assay: Antimicrobial activity against hospital methicillin-resistant Staphylococcus epidermidis 62/04 after 18 hrs by twofold serial microdilution method; type: functional; details: 62/04, 18 h; outline: as §2
[18] = system: Staphylococcus epidermidis; assay: Antimicrobial activity against hospital methicillin-resistant Staphylococcus epidermidis 63/04 after 18 hrs by twofold serial microdilution method; type: functional; details: 63/04, 18 h; outline: as §2
[19] = system: Staphylococcus epidermidis; assay: Antimicrobial activity against hospital methicillin-resistant Staphylococcus epidermidis 76/04 after 18 hrs by twofold serial microdilution method; type: functional; details: 76/04, 18 h; outline: as §2
[20] = system: Staphylococcus epidermidis; assay: Antimicrobial activity against hospital methicillin-resistant Staphylococcus epidermidis 151/04 after 18 hrs by twofold serial microdilution method; type: functional; details: 151/04, 18 h; outline: as §2
Staphylococcus aureus [21] = assay: Ratio of ciprofloxacin MIC to compound MIC for hospital methicillin-resistant Staphylococcus aureus 54/05 after 18 hrs by twofold serial microdilution method; type: functional
Outline: (§3)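 Ratio of MICs for ciprofloxacin and test agent, each from twofold serial broth microdilution in Mueller-Hinton broth following CLSI guidelines. DMSO stock was diluted in sterile water to 0.125–512 µg/mL, with a final inoculum of 10^5 CFU/mL.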

Staphylococcus aureus [22] = assay: Ratio of ciprofloxacin MIC to compound MIC for hospital methicillin-resistant Staphylococcus aureus 57/05 after 18 hrs by twofold serial microdilution method; type: functional; outline: as §3
Staphylococcus aureus [23] = assay: Ratio of ciprofloxacin MIC to compound MIC for hospital methicillin-resistant Staphylococcus aureus 81/05 after 18 hrs by twofold serial microdilution method; type: functional; outline: as §3
Staphylococcus aureus [24] = assay: Ratio of ciprofloxacin MIC to compound MIC for hospital methicillin-resistant Staphylococcus aureus 522/11 after 18 hrs by twofold serial microdilution method; type: functional; outline: as §3
[25] = system: Staphylococcus epidermidis; assay: Ratio of ciprofloxacin MIC to compound MIC for hospital methicillin-resistant Staphylococcus epidermidis […]/[…] after 18 hrs by twofold serial microdilution method; type: functional, 16/04
[26] = system: Staphylococcus epidermidis; assay: Ratio of ciprofloxacin MIC to compound MIC for hospital methicillin-resistant Staphylococcus epidermidis 23/04 after 18 hrs by twofold serial microdilution method; type: functional; outline: as §3
[27] = system: Staphylococcus epidermidis; assay: Ratio of ciprofloxacin MIC to compound MIC for hospital methicillin-resistant Staphylococcus epidermidis 63/04 after 18 hrs by twofold serial microdilution method; type: functional; outline: as §3
[28] = system: Staphylococcus epidermidis; assay: Ratio of ciprofloxacin MIC to compound MIC for hospital methicillin-resistant Staphylococcus epidermidis 151/04 after 18 hrs by twofold serial microdilution method; type: functional; outline: as §3
[29] = system: Mycobacterium tuberculosis; assay: Antimycobacterial activity against drug-sensitive Mycobacterium tuberculosis Spec. 192; type: functional
Outline: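 Classical test-tube successive-dilution method in Youmans' modification of Proskauer and Beck liquid medium with 10% bovine serum. Inoculum came from 14-day cultures. DMSO stock was 10 mg/mL, diluted geometrically in medium. Tubes were incubated at 37 °C. Concentrations tested were 3.1, 6.2, 12.5, 25, 50 and 100 µg/ml. MIC is the minimum concentration inhibiting growth relative to compound-free tubes.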

With Fc1cccc(NC(=S)Nc2cccc(C(F)(F)F)c2)c1 the CC50 [1] was 20 µM, the EC50 [2] was > 20 µM and the EC50 [3] was > 20 µM. The EC50 (Yellow fever virus) was > 9.4 µM, the EC50 [4] was > 9.4 µM and the EC50 (Vaccinia virus) was > 20 µM. For the same molecule, the zone of inhibition at 400 µg/disc (Staphylococcus aureus [5]) was 20 mm, the zone of inhibition at 400 µg/disc [6] was 19 mm and the zone of inhibition at 400 µg/disc (Bacillus subtilis) was 20 mm. For the same molecule, the zone of inhibition at 400 µg/disc (Micrococcus luteus) was 23 mm, the MIC (Staphylococcus aureus [7]) was 4 µg/mL (≈ 12.7 µM) and the MIC (Staphylococcus aureus [8]) was 4 µg/mL (≈ 12.7 µM). It also gave an MIC [9] of 8 µg/mL (≈ 25.5 µM), an MIC [10] of 8 µg/mL (≈ 25.5 µM) and an MIC (Staphylococcus aureus [11]) of 4 µg/mL (≈ 12.7 µM). The MIC (Staphylococcus aureus [12]) was 8 µg/mL (≈ 25.5 µM), the MIC (Staphylococcus aureus [13]) was 4 µg/mL (≈ 12.7 µM) and the MIC (Staphylococcus aureus [14]) was 8 µg/mL (≈ 25.5 µM). It also gave an MIC [15] of 8 µg/mL (≈ 25.5 µM), an MIC [16] of 8 µg/mL (≈ 25.5 µM) and an MIC [17] of 8 µg/mL (≈ 25.5 µM). It also gave an MIC [18] of 16 µg/mL (≈ 50.9 µM), an MIC [19] of 16 µg/mL (≈ 50.9 µM) and an MIC [20] of 16 µg/mL (≈ 50.9 µM). The Ratio (Staphylococcus aureus [21]) was 128, the Ratio (Staphylococcus aureus [22]) was 128 and the Ratio (Staphylococcus aureus [23]) was 128. For the same molecule, the Ratio (Staphylococcus aureus [24]) was 128, the Ratio [25] was 128 and the Ratio [26] was 128. For the same molecule, the Ratio [27] was 128, the Ratio [28] was 128 and the MIC [29] was > 100 µg/mL.
With O=C(O)c1cn(C2CC2)c2cc(N3CCNCC3)c(F)cc2c1=O [CIPROFLOXACIN] the zone of inhibition at 400 µg/disc (Staphylococcus aureus [5]) was 28 mm, the zone of inhibition at 400 µg/disc [6] was 32 mm and the zone of inhibition at 400 µg/disc (Bacillus subtilis) was 40 mm. The zone of inhibition at 400 µg/disc (Micrococcus luteus) was 24 mm, the MIC (Staphylococcus aureus [7]) was 0.25 µg/mL (≈ 0.754 µM) and the MIC (Staphylococcus aureus [8]) was 0.5 µg/mL (≈ 1.51 µM). The MIC [9] was 0.25 µg/mL (≈ 0.754 µM), the MIC [10] was 0.25 µg/mL (≈ 0.754 µM) and the MIC (Staphylococcus aureus [11]) was 64 µg/mL (≈ 193 µM). For the same molecule, the MIC (Staphylococcus aureus [13]) was 128 µg/mL (≈ 386 µM), the MIC [15] was 32 µg/mL (≈ 96.6 µM) and the MIC [16] was 64 µg/mL (≈ 193 µM). For the same molecule, the MIC [17] was 0.125 µg/mL (≈ 0.377 µM), the MIC [18] was 4 µg/mL (≈ 12.1 µM) and the MIC [19] was 0.125 µg/mL (≈ 0.377 µM). The MIC [20] was 4 µg/mL (≈ 12.1 µM).
